The results in this text go back to ChEMBL document CHEMBL1123985, “Oral absorption of cephalosporin antibiotics. 1. Synthesis, biological properties, and oral bioavailability of 7-(arylacetamido)-3-chloro cephalosporins in animals” (J Med Chem, 1988).

The nature of data set [1]: Area under plasma concentration vs time curve observed in Rhesus monkeys after, iv administration of single 30 mg/kg dose. Set-up: dose 30 mg/kg, route intravenous. The settings on record: rhesus monkey. The format is ADME, organism-based, Macaca mulatta. A digest of the protocol: (§1)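 Rhesus monkeys, adult males, six animals per compound, each given drug orally and iv; fasted overnight. Single 30 mg/kg solution doses, by nasogastric tube (in water) or saphenous vein (in isotonic lactated Ringer). Plasma sampled at intervals, frozen at -70 °C, antibacterial activity by microbiological assay. AUC in μg min/mL; oral bioavailability from oral vs iv AUC.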

Data set [2] can be described thus: Area under plasma concentration vs time curve observed in Rhesus monkeys after oral administration of single 30 mg/kg dose. In kind it is ADME, organism-based, Macaca mulatta. Set-up: dose 30 mg/kg, route oral. The settings on record: rhesus monkey. A digest of the protocol:
as §1

In data set [3] the test system is Canis familiaris. Kind of data set: Area under plasma concentration vs time curve observed in female mongrel dogs after, iv administration of single 15 mg/kg dose. The format is ADME, organism-based, Canis lupus familiaris. Set-up: dose 15 mg/kg, route intravenous. The settings on record: dog, in vivo. A digest of the protocol: (§2)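 Six female mongrel dogs (14-23 kg) fasted overnight, bladder catheterized; single 15 mg/kg solution doses by stomach tube (in water, total 500 mL) or cephalic vein (saline or pH 6.0 NaCl/phosphate/acetate buffer). Plasma sampled at intervals; activity by disk-plate agar diffusion against E. coli MB 3804, standards in dog serum or buffer. AUC μg min/mL, mean ± SEM; BA from iv vs po AUC and urinary recovery.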

The subject of data set [4] is Canis familiaris. Briefly: Area under plasma concentration vs time curve observed in female mongrel dogs after, oral administration of single 15 mg/kg dose. In kind it is ADME, organism-based, Canis lupus familiaris. On the set-up: dose 15 mg/kg, route oral. The settings on record: dog, in vivo. In outline:
as §2

Data set [5] is described as follows: Oral bioavailability in mouse. The format is ADME, organism-based. Particulars: in vivo. A digest of the protocol: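 Male Cox mice given water and liquid diet overnight; 20 mg/kg in saline (2 mg/mL) sc or orally; urine from collection cages plus bladder contents over 2 h; activity by agar well assay with Bacillus subtilis ATCC 6633. Bioavailability from percent dose excreted in urine after oral vs parenteral dosing.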

The nature of data set [6]: Oral bioavailability in Rhesus monkey. In kind it is ADME, organism-based, Macaca mulatta. Particulars: in vivo. In outline:
as §1

Data set [7] is described as follows: Oral bioavailability in dog (female mongrel). In kind it is ADME, organism-based, Canis lupus familiaris. The settings on record: in vivo. In outline: as §2
The nature of data set [8]: Dose in urine (24-h urine excretion) in female mongrel dogs after oral administration of single 15 mg/kg dose. In kind it is ADME, organism-based, Canis lupus familiaris. On the set-up: dose 15 mg/kg, route oral. The settings on record: dog. In outline:
(§3)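 Female mongrel dogs (n=6), bladder catheter; urine collected at intervals after single 15 mg/kg iv or oral solution dose, frozen; antibiotic activity by disk-plate agar diffusion against E. coli MB 3804 with standards in pH 6.0 buffer; percent of dose recovered in urine.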

The next data set relates to Escherichia coli. Kind of data set: Minimum inhibitory concentration against EC14 strain Escherichia coli. The format is functional.
In a further data set the test system is Klebsiella aerogenes. Kind of data set: Minimum inhibitory concentration against EB17 strain of Enterobacter aerogenes. The format is functional.
In the next data set the test system is Klebsiella pneumoniae. Kind of data set: Minimum inhibitory concentration against X68 strain of Klebsiella pneumoniae. In kind it is functional.
The test system of another data set is Salmonella. Kind of data set: Minimum inhibitory concentration against X514 strain of Salmonella. In kind it is functional.
Data set [9] in a line: Minimum inhibitory concentration against N9 strain of Shigella sonnei. The format is functional.
Data set [10] deals with Staphylococcus epidermidis. Kind of data set: Minimum inhibitory concentration against 222 strain of Staphylococcus epidermidis. The format is functional.
Data set [11] concerns Staphylococcus epidermidis. Briefly: Minimum inhibitory concentration against Epil strain of Staphylococcus epidermidis. In kind it is functional.
The subject of data set [12] is Staphylococcus aureus. Kind of data set: Minimum inhibitory concentration against S13E strain of Staphylococcus aureus. The format is functional.
Data set [13] relates to Staphylococcus aureus. Briefly: Minimum inhibitory concentration against V41 strain of Staphylococcus aureus. The format is functional.
The test system of data set [14] is Staphylococcus aureus. Kind of data set: Minimum inhibitory concentration against X1.1 strain of Staphylococcus aureus. In kind it is functional.
In data set [15] the test system is Streptococcus pyogenes. Kind of data set: Minimum inhibitory concentration against Streptococcus pyogenes C203. The format is functional.
A short description of data set [16]: (§4) Minimum inhibitory concentration against sens CL strain of Haemophilus influenzae. In kind it is functional.
The nature of data set [17]: (§5) Minimum inhibitory concentration against res 76 strain of Haemophilus influenzae. The format is functional.
A short description of data set [18]: Dose in urine (24-h urine excretion) in female mongrel dogs after iv administration of single 15 mg/kg dose. In kind it is ADME, organism-based, Canis lupus familiaris. Set-up: dose 15 mg/kg, route intravenous. Particulars: dog. In outline: as §3
For data set [19], the system named is Staphylococcus aureus. Briefly: Minimum inhibitory concentration against 3055 strain of Staphylococcus aureus.
Data set [20] has as its system Streptococcus pyogenes. Briefly: Minimum inhibitory concentration against C203 strain of Streptococcus pyogenes.
For data set [21], the system named is Streptococcus pneumoniae. Briefly: Minimum inhibitory concentration against park strain of Streptococcus pneumoniae.
Data set [22] concerns Streptococcus pneumoniae. Kind of data set: Minimum inhibitory concentration against Park strain of Streptococcus pneumoniae.
Data set [23] deals with Mus musculus. Kind of data set: Efficacy against mouse infected ip with C203 strain of Streptococcus pyogenes, administered po to 19-21-g random sex ICR mice at 1 hr and 5 hr. The format is functional. A digest of the protocol: (§6)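 ICR mice, random sex, 19-21 g, challenged ip with 50-500 LC50 from a frozen organism pool; compound given sc or po at 1 and 5 h after challenge, five 2-fold dose levels, eight mice per level; ED50 derived.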

Data set [24] has as its system Mus musculus. Briefly: Efficacy against mouse infected ip with C203 strain of Streptococcus pyogenes, administered sc to 19-21-g random sex ICR mice at 1 hr and 5 hr. In kind it is functional. A digest of the protocol: as §6
In data set [25] the test system is Mus musculus. Kind of data set: Efficacy against mouse infected ip with park strain of Streptococcus pneumoniae administered po to 19-21-g random sex ICR mice at 1 hr and 5 hr. The format is functional. A digest of the protocol: as §6
Data set [26] deals with Mus musculus. Briefly: Efficacy against mouse infected ip with park strain of Streptococcus pneumoniae administered sc to 19-21-g random sex ICR mice at 1 hr and 5 hr. The format is functional. In outline: as §6
The subject of data set [27] is Mus musculus. Briefly: Efficacy against mouse infected ip with 3055 strain of Staphylococcus aureus, administered po to 19-21-g random sex ICR mice at 1 hr and 5 hr. The format is functional. In outline: as §6
The subject of data set [28] is Mus musculus. Briefly: Efficacy against mouse infected ip with 3055 strain of Staphylococcus aureus, administered sc to 19-21-g random sex ICR mice at 1 hr and 5 hr. The format is functional. In outline: as §6
Data set [29] deals with Streptococcus pneumoniae. Briefly: Minimum inhibitory concentration against Park strain of Streptococcus pneumoniae. In kind it is functional.
Data set [30] relates to Streptococcus pyogenes. Kind of data set: Minimum inhibitory concentration against C203 strain of Streptococcus pyogenes. This is another data set of the same source.
Data set [31] concerns Haemophilus influenzae. The data set is described as §4. In kind it is functional.
The subject of data set [32] is Haemophilus influenzae. The data set is described as §5. In kind it is functional.

Converted amounts (≈) assume the structure as drawn. A value given as a limit tells only on which side of the number the result lay.

Regarding `O=C(Cc1cccs1)N[C@@H]1C(=O)N2C(C(=O)O)=C(Cl)CS[C@H]12`, the AUC is 43200 ng·h/mL in data set [1], 5670 ng·h/mL in data set [2], 75300 ng·h/mL in the data set on Canis familiaris [3] and 15500 ng·h/mL in the data set with Canis familiaris [4]. Besides, the bioavailability in data set [5] came out at 44%; in [6] it was 13.1%; in data set [7], 21%. The dose excreted is 17% in [8] and 75% in data set [18]. Moreover, the MIC in the data set with Escherichia coli was determined as 4 µg/mL (≈ 11.1 µM); in the data set with Klebsiella aerogenes, 64 µg/mL (≈ 178 µM); in the data set on Klebsiella pneumoniae it was 2 µg/mL (≈ 5.57 µM); in the data set on Salmonella it was 2 µg/mL (≈ 5.57 µM); in [9], 32 µg/mL (≈ 89.2 µM); in data set [10], 1 µg/mL (≈ 2.79 µM). For the same compound, the MIC in data set [11] was found to be 2 µg/mL (≈ 5.57 µM); in the data set with Staphylococcus aureus [12] it was 16 µg/mL (≈ 44.6 µM); in the data set on Staphylococcus aureus [13], 16 µg/mL (≈ 44.6 µM); with Staphylococcus aureus [14], 0.5 µg/mL (≈ 1.39 µM); against Streptococcus pyogenes [15] it was 0.125 µg/mL (≈ 0.348 µM); in data set [16] it was 1 µg/mL (≈ 2.79 µM). Also, the MIC in [17] amounted to 1 µg/mL (≈ 2.79 µM); in the data set with Staphylococcus aureus [19] it was 0.5 µg/mL (≈ 1.39 µM); in the data set with Streptococcus pyogenes [20], 0.125 µg/mL (≈ 0.348 µM); in the data set with Streptococcus pneumoniae [21] it was 0.25 µg/mL (≈ 0.697 µM); in the data set on Streptococcus pneumoniae [22], 0.125 µg/mL (≈ 0.348 µM).

In turn, `N[C@@H](C(=O)N[C@@H]1C(=O)N2C(C(=O)O)=C(Cl)CS[C@H]12)c1ccccc1` [CEFACLOR ANHYDROUS] returned a bioavailability in data set [5] of 76%. The MIC against Escherichia coli is 1 µg/mL (≈ 2.72 µM); in the data set with Klebsiella aerogenes it was 16 µg/mL (≈ 43.5 µM); in the data set with Klebsiella pneumoniae, 1 µg/mL (≈ 2.72 µM); against Salmonella, 0.5 µg/mL (≈ 1.36 µM); in data set [9] it was 4 µg/mL (≈ 10.9 µM); in [10], 4 µg/mL (≈ 10.9 µM). Besides, the MIC in [11] was 8 µg/mL (≈ 21.8 µM); in the data set with Staphylococcus aureus [12], 64 µg/mL (≈ 174 µM); against Staphylococcus aureus [13], 16 µg/mL (≈ 43.5 µM); against Staphylococcus aureus [14] it was 1 µg/mL (≈ 2.72 µM); in the data set with Streptococcus pyogenes [15], 0.25 µg/mL (≈ 0.68 µM); in data set [16], 1 µg/mL (≈ 2.72 µM). Moreover, the MIC was determined as 2 µg/mL (≈ 5.44 µM) in [17]; 0.5 µg/mL (≈ 1.36 µM) with Streptococcus pneumoniae [29]; 1 µg/mL (≈ 2.72 µM) with Staphylococcus aureus [19]; 0.25 µg/mL (≈ 0.68 µM) in the data set on Streptococcus pyogenes [30]; 2 µg/mL (≈ 5.44 µM) against Streptococcus pneumoniae [21]. In addition, the 50% effective dose (ED50) in the data set with Mus musculus [23] was 1.25 mg/kg; in the data set on Mus musculus [24], 1.25 mg/kg; with Mus musculus [25] it was 10.7 mg/kg; in the data set with Mus musculus [26], 11.5 mg/kg; with Mus musculus [27] it was 1.36 mg/kg; with Mus musculus [28], 1.32 mg/kg.

Turning to `CC1=C(C(=O)O)N2C(=O)[C@@H](NC(=O)COc3ccccc3)[C@H]2SC1`, the bioavailability in [5] came out at 37%. The MIC in the data set with Escherichia coli is greater than 128 µg/mL; against Klebsiella aerogenes it was greater than 128 µg/mL; with Klebsiella pneumoniae it was greater than 128 µg/mL; in the data set with Salmonella, greater than 128 µg/mL; in [9] it was greater than 128 µg/mL; in data set [10], 4 µg/mL (≈ 11.5 µM). Further, the MIC in [11] was 16 µg/mL (≈ 45.9 µM); against Staphylococcus aureus [12], greater than 128 µg/mL; against Staphylococcus aureus [13] it was 32 µg/mL (≈ 91.9 µM); against Staphylococcus aureus [14], 2 µg/mL (≈ 5.74 µM); in the data set with Streptococcus pyogenes [15], 2 µg/mL (≈ 5.74 µM); in the data set with Haemophilus influenzae [31], 16 µg/mL (≈ 45.9 µM). Further, the MIC against Haemophilus influenzae [32] turned out to be 8 µg/mL (≈ 23 µM); in the data set on Streptococcus pneumoniae [22], 2 µg/mL (≈ 5.74 µM).
